From PubChem BioAssay
aSyn 5UTR inh: MLPCN primary screen, SNCA 5' untranslated region; alpha-synuclein 5'UTR reporter, inhibitor activity; inhibition, % (tested at 7.5 µM); 300,000 compounds, 0.82% hits; AID 1813; in the data active means inhibition above about 60%;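 further: H4 neuroglioblastoma cells stably carrying SNCA 5'UTR luciferase fusion; 0% = DMSO wells and 100% = positive control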
Mdm2-MdmX inh: disrupts the human Mdm2-MdmX interaction. O15151+Q00987. SaOS-2 split-luciferase Mdm2/MdmX complementation, luminescence. inhibition, % at 8 µM. 330,000 compounds, 3% hits. AID 485346;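 active means inhibition of at least 50% at 8 µM in the primary screen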
Target sequence (O15151 whole entry, looked up): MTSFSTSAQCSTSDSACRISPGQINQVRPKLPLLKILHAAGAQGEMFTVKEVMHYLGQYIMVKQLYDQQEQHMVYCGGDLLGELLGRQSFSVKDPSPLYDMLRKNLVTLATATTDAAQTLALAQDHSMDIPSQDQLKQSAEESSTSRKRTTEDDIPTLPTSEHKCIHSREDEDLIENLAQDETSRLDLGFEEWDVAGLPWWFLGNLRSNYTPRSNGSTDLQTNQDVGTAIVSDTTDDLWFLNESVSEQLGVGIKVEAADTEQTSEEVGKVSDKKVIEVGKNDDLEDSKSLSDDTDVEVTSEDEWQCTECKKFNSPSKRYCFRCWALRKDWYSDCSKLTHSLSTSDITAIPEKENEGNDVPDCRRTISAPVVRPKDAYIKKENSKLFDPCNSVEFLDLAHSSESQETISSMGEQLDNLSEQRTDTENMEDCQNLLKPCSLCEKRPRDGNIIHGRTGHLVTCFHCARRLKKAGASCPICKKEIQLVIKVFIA
Target sequence (Q00987 whole entry, looked up): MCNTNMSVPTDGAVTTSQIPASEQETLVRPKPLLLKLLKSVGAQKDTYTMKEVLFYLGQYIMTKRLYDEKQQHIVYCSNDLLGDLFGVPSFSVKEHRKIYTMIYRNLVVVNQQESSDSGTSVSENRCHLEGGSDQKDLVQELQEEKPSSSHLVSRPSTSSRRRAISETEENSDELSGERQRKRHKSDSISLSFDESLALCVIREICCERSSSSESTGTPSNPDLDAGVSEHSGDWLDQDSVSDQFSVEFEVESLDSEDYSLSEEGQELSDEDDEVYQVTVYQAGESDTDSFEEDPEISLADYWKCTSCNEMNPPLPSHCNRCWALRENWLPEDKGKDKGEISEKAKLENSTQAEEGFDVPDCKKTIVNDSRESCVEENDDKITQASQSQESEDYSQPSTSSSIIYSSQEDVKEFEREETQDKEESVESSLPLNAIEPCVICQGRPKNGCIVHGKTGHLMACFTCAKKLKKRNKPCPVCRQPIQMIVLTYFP
T cruzi repl: T. cruzi replication inhibition; T. cruzi beta-gal in NIH3T3, luminescence, 90 h; 300,000 compounds, 1.4% hits; inhibition, % (concentration not given with the values);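 active means mean inhibition across valid replicates above about 55%, limit read from the data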;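 further: signal also drops with host cell toxicity which is not excluded here; 0% = plate median of DMSO wells and 100% = zero luminescence signal; higher percent means less beta-gal luminescence so fewer parasites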
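Read-out: Parasite load inhibition, % | Test system: Mouse NIH/3T3 fibroblasts infected with β-gal-expressing T. cruzi Tulahuen C4 | Amount: 5,000 cells/well | Medium: DMEM, 2% fetal bovine serum | Signal: GalScreen β-gal luminescence, detergent lysis, 60 min | Timing: 3 h attach, ≥90 h co-culture | Also added: Tulahuen C4 trypomastigotes, 5000/well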
SKKanGAS inh: SKKanGAS growth inhibition; 300,000 compounds, 1.3% hits; inhibition, % at 7.5 µM; AID 1662; S. pyogenes SKKanGAS, kanamycin growth, BacTiter-Glo, 6 h;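 active means mean replicate score, as percent of positive control median, at least 50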;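 further: strain carries kanamycin resistance gene driven by streptokinase promoter and grows in 40 µg/ml kanamycin; loss of luminescence reflects streptokinase promoter inhibition or plain growth inhibition; 0% = median of DMSO wells and 100% = positive control at its reference dose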
CSC inhib: blocks cancer stem cells; cancer stem cell-like cells viability, luminescence; inhibition, % at 7.5 µM; 300,000 compounds, 1.1% hits; in the data active means inhibition above about 75%; tested in HMLE shEcad cells
Mdm2 MdmX conf: human Mdm2/MdmX binding inhibition, confirmed | AID 489028 | luminescent assay | shares compounds with Mdm2-MdmX inh | 10,000 compounds, 55% hits | inhibition, % at 8 µM; in the data active means inhibition above about 40%
FLuc counter: full-length luciferase inhibition in Mdm2/MdmX counter-screen. inhibition, % at 8 µM. 6,200 compounds, 77% hits. shares compounds with Mdm2-MdmX inh. SaOS-2 full-length luciferase counterscreen, luminescence. AID 504607;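 active means mean inhibition at 8 µM reaching about 37%, which flags the compound as non-specific, limit read from the data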;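 further: p53-null SaOS-2 cells with luciferase driven by a doxycycline-inducible promoter; compound on cells about two nights before reading with doxycycline added after day one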
* marks the source's active call; other numbers are inactive results; · = not tested or not shown. Shown are actives, neighbours in structure and some others; about 5.4% of the full set was active somewhere.

SMILES | aSyn 5UTR inh | Mdm2-MdmX inh | T cruzi repl | SKKanGAS inh | CSC inhib | Mdm2 MdmX conf | FLuc counter
Cc1ccc(NC(=O)c2nc[nH]c2C(=O)NCCCCCCNC(=O)c2[nH]cnc2C(=O)Nc2ccc(C)cc2)cc1 | · | 70* | · | · | · | 11 | ·
Cc1cc(NCCCN(C)C)n2c(nc3ccccc32)c1C#N | 13 | -16 | 44 | 3 | -12 | · | ·
CCCSc1nsc(NC(=O)CC)n1 | -135 | -73 | 54 | 6 | -9 | · | ·
COc1ccc(/C=C/C(O)=C2/C(=O)N(C)C3(C)CC2c2ccccc2O3)cc1 (stereo unspecified) | -60 | 73* | 31 | 13 | 29 | 31 | ·
Cc1ccc(NC(=O)C(=Cc2ccc(C(=O)O)cc2)C(=O)Nc2ccc(C)cc2C)c(C)c1 | 40 | 100* | 0 | 9 | 159* | 99* | 52*
O=C(Nc1nccs1)c1cc(-c2ccccn2)nc2c(Cl)cccc12 | 5 | 78* | -18 | -9 | 7 | 25 | ·
NC(=S)N/N=C/c1ccc(C(F)(F)F)cc1 | -8 | 8 | 54 | -4 | 12 | · | ·
COc1ccc(-c2sc3ccc(OC)cc3c2C#Cc2cncn2C)cc1 | · | 54* | · | · | · | 19 | ·
CC(C)c1cc(C(C)C)c(S(=O)(=O)N2c3ccccc3[C@@]3(Br)C[C@H]4C(=O)N[C@@H](Cc5ccccc5)C(=O)N4[C@@H]23)c(C(C)C)c1 | 13 | 59* | 55* | 22 | -20 | 27 | 106*
CCCCCOc1ccc(/C(C)=N/NC2=NCCN2)cc1 | -26 | 10 | 44 | 1 | 1 | · | ·
Cc1nn(-c2ccccc2)c(N)c1Sc1cccc([N+](=O)[O-])c1 | 20 | -9 | 38 | 12 | 3 | · | ·
COc1ccccc1NS(=O)(=O)c1cccc2nsnc12 | 7 | -14 | 6 | 3 | -4 | · | ·
CN(C1CCCCC1)S(=O)(=O)c1ccc(C(=O)N2CCN(c3nc4ccccc4s3)CC2)cc1 | 5 | 28 | 27 | 29 | 11 | · | ·
Cn1cccc1C(=O)NC(=O)COC(=O)c1ccc(S(C)(=O)=O)c([N+](=O)[O-])c1 | · | 64* | · | · | 53 | 40 | 40*
O=C(/C=C/c1ccco1)Nc1ccc(Oc2ccc(Cl)cc2)cc1 | -203 | 55* | 23 | -11 | 2 | 60* | 40*
FC(F)(F)c1cccc(NC(=S)NNC(=S)Nc2ccc(Cl)cc2)c1 | 2 | 80* | 56* | 115* | 132* | 26 | ·
COC(=O)N/N=C/c1ccc([N+](=O)[O-])s1 | -142 | 18 | 34 | -3 | -16 | · | ·
CC(C)OC(=O)c1cc2c(ccn2C)n1CC(=O)N(Cc1ccccc1)c1ccc(F)cc1 | 51 | 79* | 39 | 8 | 26 | 56* | 76*
Cc1ccc(C)c(OCC(=O)N/N=C/c2c(C)nn(-c3ccccc3)c2Cl)c1C | 9 | 51* | 13 | 0 | -5 | 35 | ·
CCOC(=O)COc1ccc(/C=C/[N+](=O)[O-])c(OCC(=O)OCC)c1 | -21 | 100* | 11 | 0 | 6 | 70* | 24
CS(=O)(=O)N1CCN(c2ccccc2NC(=O)c2ccc(-c3ccc(Cl)cc3Cl)o2)CC1 | 10 | 21 | 51 | 9 | -8 | · | ·
CCCCNC(=O)c1nn2c(C(F)(F)F)cc(-c3ccc(OC)cc3)nc2c1Br | 6 | -5 | -1 | 4 | -7 | · | ·
Cn1ccsc1=NC(=O)c1ccc(S(C)(=O)=O)c([N+](=O)[O-])c1 | -21 | 51* | -8 | 7 | 5 | 23 | ·
CN(C)CCn1c2c(c(SCC(=O)N3CCc4ccccc43)nc1=O)CCCC2 | 2 | 0 | 41 | -3 | -6 | · | ·
Cc1ccc(NC(=O)c2cc3c(=O)oc4ccc(C)cc4c3s2)nc1 | 0 | 75* | 3 | -9 | 1 | 12 | ·
SMILES | aSyn 5UTR inh | Mdm2-MdmX inh | T cruzi repl | SKKanGAS inh | CSC inhib | Mdm2 MdmX conf | FLuc counter
O=C(Cc1sc(-c2ccccc2Cl)nc1-c1ccccc1)Nc1ccc(F)cc1 | -27 | 64* | 4 | -2 | -3 | 24 | ·
O=C(NCc1cccnc1)/C(=C\c1ccc(-c2ccc(Br)cc2)o1)S(=O)(=O)c1ccccc1 | -138 | 96* | 30 | -6 | 10 | 99* | 51*
O=C(Nc1nnc(-c2ccccc2SCc2ccccc2)s1)Nc1ccccc1F | -28 | 76* | -3 | 4 | -2 | 17 | ·
CN1C2CCC1/C(=C\c1ccccc1F)C(=O)/C2=C/c1ccccc1F | -89 | 59* | 32 | 3 | 23 | 41* | 35
COc1ccc(N/N=C/c2c(C(=O)O)ccc3ccccc23)cc1 | 56 | 86* | 49 | 25 | 109* | 90* | 24
CC1CCCN(S(=O)(=O)c2ccc(NC(=O)C3CCN(C(=O)c4ccco4)CC3)cc2)C1 (stereo unspecified) | 13 | -2 | -8 | -5 | -3 | · | ·
CC(C)C(=O)NC(c1cccs1)c1cc([N+](=O)[O-])c2cccnc2c1O (stereo unspecified) | 53 | 68* | -11 | 77* | 104* | 70* | 57*
Cc1ccc(C(=O)NCCN2C3=NC[C@H](Cc4ccc(O)cc4)N3C[C@H]2Cc2ccc(O)cc2)cc1Br | 21 | 3 | -8 | -2 | -7 | · | ·
CS(=O)(=O)c1ccc(Sc2nc3ccccc3s2)c([N+](=O)[O-])c1 | -42 | 23 | 4 | -3 | · | · | ·
O=c1ccc(Oc2nc(N3CCOCC3)nc(N3CCOCC3)n2)n[nH]1 | 3 | -8 | -2 | 0 | -9 | · | ·
CCCCN(CCCC)S(=O)(=O)c1ccc(C(=O)Nc2nnc(COC)o2)cc1 | 62* | 59* | 15 | 92* | 22 | 22 | ·
Cc1nc2ccccn2c1-c1csc(NCc2ccco2)n1 | -20 | 21 | 16 | -1 | -15 | · | ·
COc1ccc(Cl)cc1-c1nc(-c2ccc(NC(=O)c3ccncc3)cc2)no1 | 2 | 6 | -4 | 13 | -1 | · | ·
CN(Cc1ccco1)c1ncnc2ccc(-c3ccc4c(c3)OCO4)cc12 | · | 42 | · | · | 23 | · | ·
CCOc1ccc(C(=O)O/N=C(\N)c2ccccn2)cc1 | 62* | 95* | -18 | 7 | -19 | 86* | 33
CC(=O)Nc1nonc1-c1nc2ccccc2n1Cc1nnc(C)o1 | -19 | 19 | -8 | 11 | -14 | · | ·
CC(C)(C)C1CCC(C(=O)Nc2ccc(N3CCOCC3)cc2N2CCOCC2)CC1 (stereo unspecified) | · | 37 | · | · | · | · | ·
COc1cc(OC)c2c(-c3cccc(-c4ccc(C(C)=O)cc4)c3)cc(=O)oc2c1 | · | 69* | · | · | · | 68* | 71*
